Laboratory results: ChEMBL document CHEMBL4513216, “Probing the Open Global Health Chemical Diversity Library for Multistage-Active Starting Points for Next-Generation Antimalarials” (ACS Infect Dis, 2020)

Test: Toxicity liver stage against HepG2, at 10uM
Type: cell-based
Parameters: test concentration 10 uM, cell line HepG2-A16-CD81EGFP
Conditions: human, HepG2-A16-CD81EGFP cells; read-out: INHIBITION
In short: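 Uninfected HepG2-A16-CD81EGFP cells, 3 × 10^3 per well, 1536-well, plated on prespotted compound at 10 μM final, parasite-free screening media added to match infected plates; puromycin 10 μM positive, DMSO 0.5% negative; run in parallel with 48 h PbLuc assay at 37 °C, 5% CO2; viability by CellTiter-Glo luminescence, normalized to controls.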

With `Cc1ncc(CN2CCCN(Cc3noc(C4CC4)n3)CC2)s1` as the molecule, how does the cytotoxicity at 10 µM read?
The cytotoxicity at 10 µM was -8.57%.

With `Cc1noc(C(C)N2CCN(Cc3nc(C)c(C)o3)CC2)n1` (stereo not given) as the molecule, how does the cytotoxicity at 10 µM read?
The cytotoxicity at 10 µM was 0.397%.

Which cytotoxicity at 10 µM does the source give for `Cc1ccoc1C(=O)N1CCO[C@H]2[C@H](OCc3ccncc3)CC[C@@H]21` here?
The cytotoxicity at 10 µM was 9.06%.

For `CC1=C[C@@H](CC#N)[C@H](C(C)C)C[C@H]1CC(=O)N1CCN(C)CC1`, which cytotoxicity at 10 µM is on record?
The cytotoxicity at 10 µM was -4.42%.

For `CO[C@@H]1CCN(Cc2cccs2)[C@H]1Cc1ccncc1`, which cytotoxicity at 10 µM is on record?
The cytotoxicity at 10 µM was -73.4%.

With `Cc1ccc(NCc2cncc3c2CCN(C(=O)C2CC=CC2)C3)nn1` as the molecule, how does the cytotoxicity at 10 µM read?
Its cytotoxicity at 10 µM is -2.42%.

For `Cn1ccc2c(C(=O)N3CCCC3c3noc(C4CC4)n3)cccc21` (stereo not given), which cytotoxicity at 10 µM is on record?
The cytotoxicity at 10 µM was -7.82%.

For `O=C(NCC(F)(F)F)c1ccncc1`, which cytotoxicity at 10 µM is on record?
The cytotoxicity at 10 µM was -19%.

With `Cc1nc2oc(C(=O)N3CCOCC3)c(N)c2c2c1CCCC2` as the molecule, how does the cytotoxicity at 10 µM read?
The cytotoxicity at 10 µM was -2.8%.

For `CC(C)c1nc2c(n1C)CCN(Cc1nc(-c3cccs3)no1)C2`, which cytotoxicity at 10 µM is on record?
The cytotoxicity at 10 µM was -10.1%.

For `CC(=O)N1CC[C@H]2OCC[C@@H](C(=O)Nc3cccnc3C)[C@@H]2C1`, which cytotoxicity at 10 µM is on record?
Its cytotoxicity at 10 µM is 11.3%.

For `O=C(NCC1CC2(CO1)CN(c1nncs1)C2)C1CCC1` (stereo not given), which cytotoxicity at 10 µM is on record?
The cytotoxicity at 10 µM was -103%.

With `CCN1CCN(C(=O)C(C)N2CCN(Cc3nccn3C)CC2)CC1` (stereo not given) as the molecule, how does the cytotoxicity at 10 µM read?
The cytotoxicity at 10 µM was -6.34%.

For `CCn1ccc(C(=O)NCCCN2CCOCC2)n1`, which cytotoxicity at 10 µM is on record?
Its cytotoxicity at 10 µM is -7.9%.

For `CC(=O)Nc1cccc(OCCNC(=O)N(C)Cc2ccco2)c1`, which cytotoxicity at 10 µM is on record?
Its cytotoxicity at 10 µM is -9.29%.

For `CC(NC1CCCC1)c1ccccc1-n1cccn1` (stereo not given), which cytotoxicity at 10 µM is on record?
The cytotoxicity at 10 µM was 7.5%.

Which cytotoxicity at 10 µM does the source give for `O=C(c1cscn1)N1CC[C@H]2C[C@@H](c3ccncn3)O[C@@H]2C1` here?
The cytotoxicity at 10 µM was -76.6%.

With `CC(C(=O)N1CCOCC1)S(=O)(=O)Cc1noc(C(C)(C)C)n1` (stereo not given) as the molecule, how does the cytotoxicity at 10 µM read?
Its cytotoxicity at 10 µM is -14.2%.

Which cytotoxicity at 10 µM does the source give for `CN(CCSc1ccccc1)C(=O)c1cn2c(n1)CNCC2` here?
The cytotoxicity at 10 µM was -47.4%.

For `COc1ccc(COCC(=O)N2CCN(CC(C)(C)O)CC2)cc1`, which cytotoxicity at 10 µM is on record?
The cytotoxicity at 10 µM was -4.92%.

Which cytotoxicity at 10 µM does the source give for `COCCCN(C)C(=O)c1nnn(-c2ccccc2Cl)c1C` here?
The cytotoxicity at 10 µM was 9.38%.

Which cytotoxicity at 10 µM does the source give for `CCN(C)CC1CCN(C(=O)Nc2ccc(-c3cc[nH]n3)cc2)C1` (stereo not given) here?
The cytotoxicity at 10 µM was -6.25%.

For `COC(=O)c1cccc(C(=O)N2CCN(c3ccc(OC)cc3)CC2)n1`, which cytotoxicity at 10 µM is on record?
The cytotoxicity at 10 µM was -7.12%.

Which cytotoxicity at 10 µM does the source give for `CN(C)CCN(C)C(=O)c1ccccc1-n1cc(CN(C)C)cn1` here?
Its cytotoxicity at 10 µM is -13.7%.

With `Cc1cc(C)n(C2CN(CCC(=O)NC3CCCCC3)C2)n1` as the molecule, how does the cytotoxicity at 10 µM read?
Its cytotoxicity at 10 µM is 1.04%.

Which cytotoxicity at 10 µM does the source give for `CCCc1nc(N2CCSCC2)c2c(n1)c(C)nn2CC` here?
Its cytotoxicity at 10 µM is 8.05%.

With `O=C(O)Cn1ccc(=O)c2cc(F)ccc21` as the molecule, how does the cytotoxicity at 10 µM read?
The cytotoxicity at 10 µM was -0.0342%.

Which cytotoxicity at 10 µM does the source give for `c1cc2nccc(CC3CCCN(Cc4c[nH]cn4)CC3)c2cn1` (stereo not given) here?
Its cytotoxicity at 10 µM is -5.11%.

With `Cc1nc(CO[C@@H]2CN(Cc3cccs3)[C@@H]3COC[C@@H]32)cs1` as the molecule, how does the cytotoxicity at 10 µM read?
The cytotoxicity at 10 µM was -0.646%.

Which cytotoxicity at 10 µM does the source give for `COCCOc1ccnc(-c2noc([C@@H]3CCCN3CC3CC3)n2)c1` here?
The cytotoxicity at 10 µM was -4.55%.

For `CC(C)N1CCC(CC(=O)NC(C(=O)O)c2cccc(F)c2)CC1` (stereo not given), which cytotoxicity at 10 µM is on record?
The cytotoxicity at 10 µM was -0.114%.

Which cytotoxicity at 10 µM does the source give for `Cc1cnn(Cc2cccc(OCC(N)=O)c2)c1` here?
The cytotoxicity at 10 µM was -2.84%.

For `COCCC(=O)N1CCC2(CC1)CN(S(C)(=O)=O)Cc1ccccc1O2`, which cytotoxicity at 10 µM is on record?
Its cytotoxicity at 10 µM is 3.73%.

With `CN1C(=O)CCCC12CCCN(C(=O)c1cc(F)cc(F)c1)C2` (stereo not given) as the molecule, how does the cytotoxicity at 10 µM read?
The cytotoxicity at 10 µM was -1.54%.

With `COCc1noc(-c2cc(Cl)c3c(c2)OCO3)n1` as the molecule, how does the cytotoxicity at 10 µM read?
The cytotoxicity at 10 µM was -4.05%.

Which cytotoxicity at 10 µM does the source give for `Cc1cccc(NC2CCN(C(=O)Nc3ccncc3)CC2)n1` here?
Its cytotoxicity at 10 µM is -17.1%.

For `Fc1ccc(CNCc2nnc3n2CC(C(F)(F)F)CC3)cc1` (stereo not given), which cytotoxicity at 10 µM is on record?
The cytotoxicity at 10 µM was 6.71%.

Which cytotoxicity at 10 µM does the source give for `COC(CNC(=O)C1CCN(S(C)(=O)=O)CC1)c1ccc(C)s1` (stereo not given) here?
Its cytotoxicity at 10 µM is -0.0506%.

With `CN(Cc1nc2ccccc2o1)CC1CCCN1c1cccnn1` (stereo not given) as the molecule, how does the cytotoxicity at 10 µM read?
The cytotoxicity at 10 µM was -9.45%.

With `CCn1ccnc1CN(C)Cc1nc(Cc2cccc(F)c2)no1` as the molecule, how does the cytotoxicity at 10 µM read?
The cytotoxicity at 10 µM was -4.44%.

Which cytotoxicity at 10 µM does the source give for `CC(C)C1CN(Cc2c[nH]cn2)CCCN1CC1CC1` (stereo not given) here?
Its cytotoxicity at 10 µM is 0.127%.

Which cytotoxicity at 10 µM does the source give for `Cc1cc(C)n(CC2CN(CC3CCCC3)CCO2)n1` (stereo not given) here?
Its cytotoxicity at 10 µM is -16.4%.

With `Clc1cccnc1N1CCC(C2CCN(Cc3cccnc3)CC2)C1` (stereo not given) as the molecule, how does the cytotoxicity at 10 µM read?
The cytotoxicity at 10 µM was 2.92%.

With `CCN(C)C(=O)c1cnc(-c2noc3cc(N4CCCCC4)ccc23)s1` as the molecule, how does the cytotoxicity at 10 µM read?
The cytotoxicity at 10 µM was 48.6%.

For `CSCC[C@H](NC(=O)Cn1ccc2c(Br)cccc21)C(=O)O`, which cytotoxicity at 10 µM is on record?
The cytotoxicity at 10 µM was -2.94%.

With `CNc1cc(C2CN(C(=O)c3ccccc3)CCO2)nc(C)n1` (stereo not given) as the molecule, how does the cytotoxicity at 10 µM read?
The cytotoxicity at 10 µM was 6.1%.

With `COc1ccc(CCC(=O)N2CCN(c3nc(C)ns3)CC2)cc1` as the molecule, how does the cytotoxicity at 10 µM read?
Its cytotoxicity at 10 µM is 6.26%.

Which cytotoxicity at 10 µM does the source give for `Cc1nn(CCNS(=O)(=O)c2ccccc2)c(C)c1Cl` here?
The cytotoxicity at 10 µM was -5.26%.

Which cytotoxicity at 10 µM does the source give for `CN1CC2(CCN(C(=O)c3[nH]cnc3-c3ccccc3)C2)OC1=O` (stereo not given) here?
The cytotoxicity at 10 µM was 4.43%.

Which cytotoxicity at 10 µM does the source give for `Cc1cc(C)nc(N2CCN(C(=O)c3cc(Cl)c[nH]3)CC2)n1` here?
Its cytotoxicity at 10 µM is -4%.

With `CC(NC(=O)N1CCc2sccc2C1)c1nncn1C` (stereo not given) as the molecule, how does the cytotoxicity at 10 µM read?
The cytotoxicity at 10 µM was -8.6%.

With `CN(C)C(=O)N1CCN(Cc2nc3ccccc3[nH]2)[C@H]2CS(=O)(=O)C[C@H]21` as the molecule, how does the cytotoxicity at 10 µM read?
Its cytotoxicity at 10 µM is -150%.

With `CC(C)C(=O)NCCc1cc2nc(-c3ccncc3)ccn2n1` as the molecule, how does the cytotoxicity at 10 µM read?
The cytotoxicity at 10 µM was 4.94%.

Which cytotoxicity at 10 µM does the source give for `O=C1CO[C@@H]2CN(S(=O)(=O)c3ccc(F)cc3)C[C@H]2N1` here?
Its cytotoxicity at 10 µM is 4.59%.

For `CC[C@H](C)[C@@H](CO)NC(C)Cc1ccc(Cl)cc1` (stereo not given in full), which cytotoxicity at 10 µM is on record?
Its cytotoxicity at 10 µM is -10.6%.
